Source: PubChem BioAssay (several laboratories)
Beta apoptosis: beta cell apoptosis inhibition | 0.8% of 300,000 active | INS-1E cytokine-induced death, ATP luminescence, 48 h; percent of positive-control rescue, neutral wells zero | protection from apoptosis, % (test concentration not listed) | AID 435005;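 active = Every replicate reaches about 75%, or at least half do and their mean reaches it too, limit read from the data; inconclusive = At least half of replicates reach the limit but their mean does not; inactive = Under half of replicates reach the limit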;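 note: higher means more ATP so stronger rescue from cytokine killing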
Calb FLC: C. albicans growth modulation with fluconazole | C. albicans CaCi-2 (fluconazole-resistant clinical isolate) + fluconazole, Alamar Blue growth, 48 h | growth inhibition, % (test concentration not listed) | 0.57% of 300,000 active;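 active = growth inhibition above about 58% in most replicates, limit read from the data, passing the limit was not always enough; inconclusive = exactly half the replicates above a set limit; inactive = most replicates below a set limit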;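 note: all wells also contain fluconazole at 8 µg/ml as a sub-toxic cotreatment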
CSC inhib: blocks cancer stem cells | AID 2717 | inhibition, % at 7.5 µM | 1.1% of 300,000 active | cancer stem cell-like cells viability, luminescence; in the data active = inhibition above about 75%; inconclusive = no clear call, values can overlap the other calls; tested in HMLE shEcad cells
Mdm2-MdmX inh: inhibitors of human Mdm2/MdmX interaction; SaOS-2 split-luciferase Mdm2/MdmX complementation, luminescence; inhibition, % at 8 µM; 3% of 330,000 active;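 active = inhibition of at least 50% at 8 µM in the primary screen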
SKKanGAS inh: SKKanGAS growth inhibition. S. pyogenes SKKanGAS, kanamycin growth, BacTiter-Glo, 6 h. inhibition, % at 7.5 µM. 1.3% of 300,000 active. AID 1662;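 active = mean replicate score, as percent of positive control median, at least 50; inconclusive = mean below 50 but one replicate at or above 50; inactive = mean and every replicate below 50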;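 note: strain carries kanamycin resistance gene driven by streptokinase promoter and grows in 40 µg/ml kanamycin; loss of luminescence reflects streptokinase promoter inhibition or plain growth inhibition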
T cruzi inh: T. cruzi replication inhibition; T. cruzi beta-gal in NIH3T3, luminescence, 90 h; inhibition, % (no concentration beside the values); 1.4% of 300,000 active; AID 1885;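 active = mean inhibition across valid replicates above about 55%, limit read from the data; inconclusive = mean below that limit but half or more replicates reach it; inactive = mean below it, under half of replicates reach it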;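 note: signal also drops with host cell toxicity which is not excluded here; higher percent means less beta-gal luminescence so fewer parasites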
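compound dosing = single 50 nL compound addition per well in DMSO | material = NIH/3T3 host cells with β-galactosidase reporter T. cruzi | input = 5,000 host fibroblasts per well | timing = ≥90 h infection period, 3 h prior cell attachment | read-out basis = percent inhibition of parasite-derived β-gal signal | detection = GalScreen β-gal luminescence, detergent lysis, 60 min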
A number is an active result; - = inactive; ? = inconclusive; . = not tested or not shown. This is a sample that favours compounds with a hit; in the whole collection about 5.7% have one here.

SMILES | Beta apoptosis | Calb FLC | CSC inhib | Mdm2-MdmX inh | SKKanGAS inh | T cruzi inh
Cc1ccc(SCc2ccc(C(=O)N3CCCC3)cc2)cc1 | - | - | - | - | - | -
O=C(CCC(=O)Nc1ccc(Br)cc1)N/N=C/c1cc([N+](=O)[O-])ccc1O | - | - | - | - | 56 | -
COCCC(=O)Nc1c(-c2ccccc2)c2cc(Br)ccc2[nH]c1=O | - | - | - | - | - | -
Fc1ccc(F)c(C2=NNC(=Nc3ccccc3F)SC2)c1 | - | - | - | - | - | -
CC(=O)Nc1cccc(NC(=O)CCN2C(=O)c3ccccc3S2(=O)=O)c1 | - | - | - | - | - | -
Cc1ccc(S(=O)(=O)NCCSCc2ccccc2)cc1 | - | - | . | - | - | -
COc1c(C(=O)Nc2ccc(Br)cn2)ccc2ccccc12 | - | - | - | - | - | -
Oc1ccc(/C=N/Nc2ccnc3cc(Cl)ccc23)cc1O | - | 100 | - | - | - | -
O=C(NC(=S)N(CCCCO)C1CCCCC1)c1sc2ccccc2c1Cl | - | - | - | - | 89 | -
O=S(=O)(NCC1CCCO1)c1ccc(-c2ccc(S(=O)(=O)NCC3CCCO3)cc2)cc1 (configuration not stated) | 96 | - | - | - | - | -
Cn1c(NCC(O)c2ccccc2)nc2c1c(=O)n(Cc1ccc(Cl)cc1)c(=O)n2C (configuration not stated) | - | - | - | - | - | -
O=C(CCNC(=O)c1ccco1)Nc1ccc(F)c(Cl)c1 | - | - | - | - | - | -
CC1=CC(C)(C)N2C(=O)C3(C(C#N)=C(N)Oc4cc(C)oc(=O)c43)c3cc(C)cc1c32 (configuration not stated) | - | - | - | - | - | 55
O=C(Cc1ccccc1)NNc1ccc2ccccc2c1 | - | ? | 88 | - | - | -
Cc1ccc(/C(C#N)=C\c2ccc(N3CCOCC3)o2)cc1 | - | - | - | - | - | 58
CCn1c2ccccc2c2cc(NC(=O)N3CCOCC3)ccc21 | - | - | - | - | - | -
Nc1ccc(Nc2ccc([N+](=O)[O-])cc2[N+](=O)[O-])cc1 | 102 | - | - | - | - | -
CC(=O)Nc1ccc(OCC(O)CN2CCN(c3cc(Cl)ccc3C)CC2)cc1 (configuration not stated) | . | - | 84 | - | - | -
COc1ccc2c(c1)-c1c(sn(-c3ccccc3)c1=S)C(C)(C)N2 | - | ? | - | - | - | -
COc1ccc(OC)c(S(=O)(=O)N2CCC(C(=O)NC3CCCC3)CC2)c1 | - | - | - | - | - | -
CCC(C)(C)C(=O)Nc1ncc(S(=O)(=O)c2ccc([N+](=O)[O-])cc2)s1 | - | - | - | - | - | -
CC(C)c1ccc(CNn2cnnc2)cc1 | - | - | - | - | - | -
C=CC[C@@H](CC(=O)N(CCO)Cc1ccccc1)C(=O)NC[C@H](OC(=O)[C@@H](CC=C)CC(=O)OC(C)(C)C)c1ccccc1 | - | . | - | - | . | .
CCN(CC)CCCNC(=O)c1cc2c(Cl)nc3ccccc3c2s1 | - | - | 77 | - | - | -
O=C(Nc1ccc(F)cc1F)NC1CCN(Cc2c(F)cccc2Cl)CC1 | - | - | - | - | - | .
SMILES | Beta apoptosis | Calb FLC | CSC inhib | Mdm2-MdmX inh | SKKanGAS inh | T cruzi inh
CC(C)(C)c1ccc(N2C(=O)CSC2c2cccnc2)cc1 (configuration not stated) | - | - | - | - | - | -
COc1ccc2[nH]c3c(=O)n(/N=C/[C@H]4C(C)C=C(C)CC4C)c(=O)[nH]c3c2c1 (some centres not stated) | - | - | 88 | - | - | -
Cn1c(SCC(=O)Nc2ccc(C(=O)O)cc2)nc2scc(-c3ccccc3Cl)c2c1=O | - | . | . | - | . | .
Cc1cccc2sc(NC(=O)C3c4ccccc4Oc4ccccc43)nc12 | - | - | 126 | - | - | -
CC(C)(C)c1ccc(-c2nc(NCc3cccnc3)c3ccccc3n2)cc1 | - | - | 133 | - | - | -
COc1ccc(-c2sc3ccc(N4CCOCC4)cc3c2C#CC(C)(C)O)cc1 | - | . | 87 | - | . | .
CC(=O)NC(c1cccs1)c1cc([N+](=O)[O-])c2cccnc2c1O (configuration not stated) | 90 | 81 | 99 | . | - | -
CC1=C(C(=O)Nc2ccccc2F)C(c2ccsc2)C2=C(CC(c3ccccc3)CC2=O)N1 (configuration not stated) | - | - | - | - | - | 56.1
CC(C)(C)c1ccc(CN(Cc2ccccc2)C(c2ccccn2)c2nnnn2C(C)(C)C)cc1 (configuration not stated) | - | - | - | - | - | 62
CCOC(=O)C1CCCN(Cc2ccc(-c3ccccc3)cc2)C1 (configuration not stated) | - | - | - | - | - | 68
Cc1ccc(Oc2cc(C)nc(-c3ccccc3O)n2)cc1 | - | - | . | - | - | -
C/C(Cn1nnc([N+](=O)[O-])n1)=N\NC(=O)c1ccccc1O | - | - | - | - | - | -
COCC(C)NC(=O)NC1(C(F)(F)F)Oc2ccc(Cl)cc2O1 (configuration not stated) | - | - | 80 | - | - | -
O=C1C=C(Nc2ccccc2)C(=O)c2ccccc21 | 84 | - | - | - | - | -
O=C(c1ccco1)N1CCN(C(=O)c2ccccc2OCc2ccc(Cl)cc2)CC1 | - | - | - | - | - | -
CCN(CC)CCNC(=O)c1cn(CC)c2ccc(S(=O)(=O)N3CCc4ccccc4C3)cc2c1=O | - | - | - | - | - | -
COc1ccc(-c2cn(-c3ccc(Cl)cc3)c3[n+]2CCCCC3)cc1 | 100 | - | - | - | - | 58
C=CC[n+]1c(-c2ccc(C)cc2)csc1Nc1c(C)n(C)n(-c2ccccc2)c1=O | . | - | - | - | - | 65
Cc1c(O)cc2c(c1O)C(=O)CC(c1ccccc1)O2 (configuration not stated) | - | - | 77 | - | - | -
CC12CCC(C(=O)NNc3ccc([N+](=O)[O-])cc3)(CC1=O)C2(C)C (configuration not stated) | - | 121 | - | - | - | -
NC(=O)c1c(NC(=O)Cc2ccccc2)sc2c1CCN(Cc1ccccc1)C2 | - | - | ? | - | - | -
CCOCC(=O)Nc1cc(C(=O)Nc2cc(C)cc(C)c2)ccc1Cl | - | - | - | - | - | -
CC(Oc1cccc(Cl)c1)C(=O)Nc1ccc(N2CCOCC2)cc1N1CCOCC1 (configuration not stated) | - | - | . | - | - | -
CCc1ccc(-c2nc(CS(=O)CC(=O)NCCCN3CCOCC3)c(C)o2)cc1 (configuration not stated) | - | - | - | - | - | -
